# DDE Tn6 FP inh – inhibitors of Tn6 peptide binding to fibrin DD(E), primary screen, biochemical, fluorescence polarization, human fibrin, Tn6 probe; Fibrin DD(E) TRITC-Tn6 fluorescence polarization displacement; Fibrinogen beta chain (Homo sapiens), P02675; hit rate 0.21% among 370,000; AID 720509, 2013; inhibition, % at 8.3 µM;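 active = inhibition above a per-campaign cutoff: mean of compounds within control limits plus 3 SD, cut at about 15% in these data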;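 note: 0% = median of all compound wells on the plate and 100% = blocking peptide control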
# SIAE inh – human SIAE inhibitors, primary screen, biochemical, fluorescence polarization, FP-Rh probe, 1536-well HTS | inhibition, % at 9.66 µM | hit rate 0.69% among 370,000 | Sialate O-acetylesterase (Homo sapiens), Q9HAT2 | SIAE FP-Rh probe binding;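 active = inhibition above a cutoff: mean of compounds within the control limits plus 3 SD of those, cut at about 17% in these data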;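 note: 0% = plate median of compound wells and 100% = probe without SIAE protein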
# TCR-CD3 inh – inhibitors of human TCR-CD3 interaction, primary screen, biochemical, fluorescence, TAMRA-labeled TCR probe. T-cell receptor (TCR). inhibition, % at 9.4 µM. hit rate 0.37% among 360,000. AID 651800, 2012; in the data active = inhibition above about 19%;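 note: recombinant mutant TCR 2C K166C tagged with TAMRA read by polarization; 0% = receptor in buffer alone and 100% = receptor with positive control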
# Tn7 DDE FP – inhibitors of Tn7 peptide binding to fibrin DD(E), primary screen, biochemical, fluorescence polarization, human fibrin, Tn7 probe; hit rate 0.13% among 370,000; AID 720508, 2013; inhibition, % at 8.3 µM; FP displacement of FITC-Tn7 peptide from fibrin DD(E); 0% = median of compound wells per plate;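 active = inhibition above the mean of compounds falling within the control limits plus 3 SD of them, cut at about 14% in these data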;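 note: 0% = plate median of compound wells and 100% = 10 µM Aha-Tn7 peptide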
#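 System: human fibrin DD(E); quantity: Fibrin-DD(E) at 2 µM final; also added: fluorescent Tn7 probe at 0.1 µM; compound dosing: single nominal test concentration of 8.3 µM per compound; schedule: 10 min preincubation, 3 h with tracer, room temperature; detection: fluorescence polarization of the labelled Tn7 tracer; repeats: one replicate per compound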
# ABHD4 inh – ABHD4 inhibitors, primary screen, biochemical, fluorescence polarization, mouse | purified mABHD4, FP-Rh probe fluorescence polarization | (Lyso)-N-acylphosphatidylethanolamine lipase (Mus musculus), Q8VD66 | inhibition, % at 8.92 µM | hit rate 0.54% among 370,000;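 active = inhibition exceeding the mean over every tested compound plus 3 SD, cut at about 30% in these data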;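 note: 0% = plate median of compound wells and 100% = S159A mutant with DMSO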
#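 Test system: mABHD4 protein | Buffer or medium: HEPES pH 7.0 buffer, 150 mM NaCl, 0.01% Pluronic F-127 | Probe or stimulus: FP-Rh fluorescent activity-based probe, added after compound pre-incubation | Timing: Pre-incubation 45 min, probe exposure 60 min, at 25 °C | Technique: Fluorescence polarization, excitation 525 nm, emission 598 nm, BODIPY TMR filters | Repeats: Single well per compound (singlicate)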
# HTRA1 inh – HTRA1 serine protease inhibitors, primary screen, biochemical, fluorescence polarization, HTS. hit rate 0.5% among 340,000. Q92743. inhibition, % at 5.96 µM. recombinant HTRA1, FP-rhodamine activity-based probe. AID 504803, 2011; in the data active = inhibition above about 36%;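 note: 0% = enzyme with DMSO and 100% = wells lacking enzyme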
# Target sequence (Q92743 whole entry, looked up): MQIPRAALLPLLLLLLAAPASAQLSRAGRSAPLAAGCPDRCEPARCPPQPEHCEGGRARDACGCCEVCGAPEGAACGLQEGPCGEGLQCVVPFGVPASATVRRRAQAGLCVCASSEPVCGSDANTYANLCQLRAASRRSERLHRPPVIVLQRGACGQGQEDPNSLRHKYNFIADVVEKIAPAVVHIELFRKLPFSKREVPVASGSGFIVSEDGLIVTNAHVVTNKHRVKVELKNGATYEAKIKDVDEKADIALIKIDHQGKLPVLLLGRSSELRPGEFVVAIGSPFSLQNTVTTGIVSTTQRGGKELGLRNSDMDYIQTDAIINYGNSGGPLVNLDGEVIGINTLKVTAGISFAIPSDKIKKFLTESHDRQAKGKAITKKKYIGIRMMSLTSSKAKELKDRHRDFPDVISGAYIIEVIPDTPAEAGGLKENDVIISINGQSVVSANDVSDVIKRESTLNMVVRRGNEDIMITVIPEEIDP
# SIAE inh conf – human SIAE inhibitors, retest, confirmation, biochemical, fluorescence polarization, FP-Rh probe, triplicate. SIAE FP-Rh activity-based probe. inhibition, % at 9.66 µM. AID 1117263, 2014. hit rate 13% among 2,300. shares compounds with SIAE inh;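 active = mean inhibition of the replicates above the hit cutoff set in the primary screen, cut at about 17% in these data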;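 note: 0% = SIAE with DMSO and probe and 100% = probe without SIAE; inhibitors lower polarization as more probe stays unbound to SIAE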
# Starred values were filed as active, the others as inactive; / = not tested or not shown. An excerpt weighted towards active compounds, which were near 1.8% of everything screened.
SMILES,DDE Tn6 FP inh,SIAE inh,TCR-CD3 inh,Tn7 DDE FP,ABHD4 inh,HTRA1 inh,SIAE inh conf
CCCCCCn1cc(CN2CC=CS2(=O)=O)nn1,-5,0,/,-5,7,/,/
CN(C)c1ccc(N=Cc2nc(-c3ccccc3)oc2O)cc1,-7,18*,1,-2,1,1,15
Cc1ccc(N(Cc2ccc(C(=O)NCC3CCCO3)cc2)S(C)(=O)=O)cc1C (configuration not stated),4,20*,7,4,-4,-4,2
Cc1nc(CNS(=O)(=O)c2cccc(F)c2)cs1,-5,-1,-3,-5,1,0,/
CCOc1ccc(NC(=O)c2cc3ccccc3cc2OC)cc1,-4,0,9,-1,-6,-28,/
C[C@H]1COc2cc(Br)ccc2S(=O)(=O)N1Cc1cn(Cc2ccccc2)nn1,3,4,/,4,3,/,/
Cn1cc(S(=O)(=O)N2CCN(c3ccccc3)CC2)c(=O)n(C)c1=O,-3,60*,-10,1,10,3,2
CNC(=S)N/N=C/c1cn(CCOc2cccc(OC)c2)c2ccccc12,0,22*,5,8,2,4,7
CCOc1cccc(/C=N/N2CCN(c3ccc(Cl)cc3)CC2)c1O,-3,21*,0,-3,2,-25,1
CCn1c(CO)nc2c1c(=O)[nH]c(=O)n2Cc1ccccc1,2,20*,0,4,0,4,-2
Cc1nc(N2CCCCC2C)c2nnn(Cc3ccccc3)c2n1 (configuration not stated),-7,-3,/,8,0,/,/
CN(C)[C@@H]1CCN(c2cccc3c2S(=O)(=O)N(C2CC2)CCCO3)C1,-8,-1,/,-4,2,/,/
O=C(N/N=C/c1ccoc1)c1cc(Br)ccc1O,-2,19*,17,6,7,10,8
COc1ccc(/C=N/Nc2nc(C)cc(-c3ccccc3)n2)cc1OC,2,-1,-5,2,4,-8,/
CC(C)C[C@@H]1COc2cc(Br)ccc2S(=O)(=O)N1Cc1cn(CCC2OCCCO2)nn1,-2,2,/,5,-2,/,/
COc1ccc(Cn2cc(COC(=O)Nc3ccc(F)cc3)nn2)cc1,4,-1,/,8,0,/,/
Cc1ccc(C(=O)N2CCC(C(=O)NCc3ccco3)CC2)cc1,1,1,-4,6,-4,5,/
CCOC(=O)N/N=C/c1cn(Cc2ccc(Cl)cc2)c2ccccc12,0,18*,3,-6,-2,-9,-4
O=C1C(=Cc2ccco2)CCCC1=Cc1ccco1,-1,4,11,-8,-1,22,/
COc1cccc(C2=Nc3cccc4cccc(c34)N2)c1,-12,22*,0,8,-6,14,-1
CCOc1cc(C2C(C#N)=C(N)OC3=C2C(=O)CC(C)(C)C3)cc([N+](=O)[O-])c1O (configuration not stated),6,5,-5,-2,3,3,/
CCc1nnc(NC(=O)CCn2cnc3ccccc3c2=O)s1,-1,22*,2,-4,-7,/,1
CC(C)C[C@@H]1NC(=O)[C@H]2C[C@@]3(C)c4ccccc4N[C@H]3N2C1=O,-3,3,/,-5,6,/,/
CCOC(=O)C1=C(O)/C(=C\c2ccc(CNS(=O)(=O)c3ccc(Br)cc3)o2)N=C1C,9,18*,0,2,23,18,5
O=C(Cc1cn(Cc2ccccc2)c2ccccc12)Nc1ccc(Nc2cccnc2)c(Br)c1,0,18*,-3,5,16,/,16
SMILES,DDE Tn6 FP inh,SIAE inh,TCR-CD3 inh,Tn7 DDE FP,ABHD4 inh,HTRA1 inh,SIAE inh conf
O=C1N(CCCO)CCC12CCCCC2,3,-1,/,6,4,/,/
NC(=S)NNc1ccnc2cc(Cl)ccc12,8,20*,-9,2,14,0,2
CN(c1ccc(NC(=O)CCc2c[nH]c3ccccc23)cc1)c1ccccn1,0,27*,-3,3,-1,/,22*
O=C(Nc1ccc(N2CCOCC2)cc1)c1ccc([N+](=O)[O-])cc1,-2,17*,6,-6,5,2,-1
CC12CN3CCN(CC(C3)/C1=N/N=C/c1cccc([N+](=O)[O-])c1)C2,2,17*,1,-9,-1,3,0
COc1ccc(OC)c(CN2C(=O)COc3ccccc3C2c2nnnn2C2CCCC2)c1 (configuration not stated),2,5,/,0,-7,/,/
CCOC(=O)c1c(NC(C)=O)sc2c(O)cccc12,-4,-6,-1,-3,-5,0,/
Nc1ccc(C(=O)N/N=C/c2sc(N3CCOCC3)nc2-c2ccccc2)cc1,0,17*,-2,-7,14,11,4
Nn1c(SCC(=O)Nc2ccc(OCc3ccccc3)cc2)nnc1-c1cc(-c2ccccc2)n[nH]1,-2,-1,/,0,-2,/,/
CC(=O)NC(c1cccs1)c1cc(F)c2cccnc2c1O (configuration not stated),4,7,10,-5,9,35,/
Cc1ccc(C)c(OCCC(=O)OCC(=O)N(C)c2c(N)n(Cc3ccccc3)c(=O)[nH]c2=O)c1,-4,18*,8,-2,-6,-9,4
C[C@@H]1CCCCO[C@H](CN(C)Cc2ccc(C(=O)O)cc2)[C@@H](C)CN([C@H](C)CO)C(=O)c2cc(N(C)C)ccc2O1,3,7,-6,-3,-3,2,/
O=C(N/N=C/c1sc(N2CCOCC2)nc1-c1ccccc1)c1ccccc1O,-4,12,-11,-1,13,25,/
CCC(=O)N1CCc2cc(Br)c(S(=O)(=O)NCc3ccccc3OC)cc21,4,3,/,7,1,/,/
O=C(O)c1ccc(C=Nn2c(-c3ccc(F)cc3)n[nH]c2=S)cc1,-1,7,/,3,3,/,/
